Series [1] concerns Vero. The series is described as follows: Cytotoxicity against African green monkey Vero cells. Particulars: Chlorocebus sabaeus. The series is classed as cell-based.
Series [2] relates to Mycolicibacterium smegmatis. Description: Antibacterial activity against Mycobacterium smegmatis harboring 126E6 mutant measured after 24 hrs by resazurin microdilution assay. The series is classed as functional. In a few lines:
(§1)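 Two-fold drug dilutions in 96-well plates with species-appropriate medium. Each well receives an inoculum of about 1 × 10^3 UFC. Each plate has a no-drug growth control and a no-bacteria medium control. Resazurin is added to 0.003% final. Incubation time and temperature vary by species. MIC is the lowest concentration preventing the blue-to-pink (resorufin) colour change.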
(In general: The colour change of resazurin is a common sign of viable cells or microbes.)

The test system of series [3] is Mycobacterium tuberculosis. The series is described as follows: Antibacterial activity against Mycobacterium tuberculosis H37Rv after 7 days by resazurin microdilution assay. The note with it: 168 h. Type of series: functional. In outline:
as §1

For series [4], the system named is Mycolicibacterium aurum. The series is described as follows: Antibacterial activity against Mycobacterium aurum after overnight incubation by resazurin microdilution assay. The series is classed as functional. In outline:
(§2)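 Mycobacteria were cultured in Middlebrook 7H9 with ADC and glycerol, at 32 °C for M. marinum (4 days) or with overnight incubation for M. aurum. Resazurin microdilution used 2-fold dilutions and about 1 × 10^3 UFC per well, with growth and medium controls. Resazurin 0.003% final. MIC defined as the lowest concentration preventing the blue-to-pink change.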

In series [5] the test system is Mycobacterium marinum. Description: Antibacterial activity against Mycobacterium marinum after 4 days by resazurin microdilution assay. Type of series: functional. Particulars: 96 h. In a few lines: as §2
Series [6] deals with Mycolicibacterium smegmatis. Description: Antibacterial activity against Mycobacterium smegmatis MC2 155 by resazurin microdilution assay. The series is classed as functional. Particulars: str. MC2 155. In outline:
as §1

Series [7] concerns Mycobacterium avium. Description: Antibacterial activity against Mycobacterium avium after 7 days by resazurin microdilution assay. Type of series: functional. The note with it: 168 h. In outline:
as §1

Series [8] has as its system Escherichia coli. The series is described as follows: Antibacterial activity against Escherichia coli after 6 hrs by resazurin microdilution assay. The series is classed as functional. In a few lines:
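Clinical isolate of E. coli in Mueller−Hinton broth at 37 °C, 6 h incubation. Two-fold dilution series in 96-well plates with about 1 × 10^3 UFC per well. Growth and medium-only controls were run. Resazurin at 0.003% final. MIC taken as the lowest concentration blocking reduction of resazurin (blue) to resorufin (pink).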

Series [9] relates to Streptococcus agalactiae. Description: Antibacterial activity against Streptococcus agalactiae NEM316 by resazurin microdilution assay. Type of series: functional. In a few lines: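 S. agalactiae NEM316 in Todd−Hewitt broth at 37 °C. Compounds were tested as 2-fold dilutions in 96 wells with an inoculum of about 1 × 10^3 UFC per well. Controls without antibiotic or without bacteria were included. Resazurin 0.003% final. MIC was the lowest concentration preventing the color change from blue to pink.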

In series [10] the test system is Staphylococcus aureus. The series is described as follows: Antibacterial activity against Staphylococcus aureus by resazurin microdilution assay. The series is classed as functional. In a few lines: (§3)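 Clinical isolates were grown at 37 °C in Mueller−Hinton broth. Two-fold dilutions were made in 96-well plates and inoculated with about 1 × 10^3 UFC per well. Growth controls (no antibiotic) and medium controls (no bacteria) were included. Resazurin was added to 0.003% final. MIC was the lowest concentration that prevented the blue-to-pink color change.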

The test system of series [11] is Pseudomonas aeruginosa. Description: Antibacterial activity against Pseudomonas aeruginosa by resazurin microdilution assay. Type of series: functional. In outline: as §3
The test system of series [12] is Klebsiella aerogenes. Description: Antibacterial activity against Enterobacter aerogenes by resazurin microdilution assay. Type of series: functional. In outline:
as §3

Series [13] concerns Klebsiella pneumoniae. Description: Antibacterial activity against Klebsiella pneumoniae by resazurin microdilution assay. Type of series: functional. In a few lines:
as §3

The nature of series [14]: Drug metabolism in Mycobacterium smegmatis 126E6 assessed as NfnB-mediated hydroxyl […] formation after 3 hrs by LC-MS/MS analysis. The series is classed as ADME. The note with it: mycolicibacterium smegmatis. In outline:
(§4)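 M. smegmatis wild type or transposon mutant 126E6 was grown in 7H9 to OD600 0.6 at 37 °C. 5 mL aliquots received 0.3 mg of compound or none and were incubated 3 h. Cultures were sonicated, cleared and filtered (0.45 μm), then mixed with acetonitrile/methanol/water. Analysis was aqueous normal-phase LC with ESI QTOF, reported as ion counts per mL, including the hydroxylamine intermediate (m/z 372.0012).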

Series [15] has as its system Mycolicibacterium aurum. Description: Growth inhibition of Mycobacterium aurum at 0.4 uM after overnight incubation by resazurin microdilution assay relative to control. Particulars: read-out: GI. Type of series: functional. In a few lines:
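Single-concentration screen at 0.15 μg/mL (average 0.4 μM). M. aurum (20-fold dilution of an OD600 0.2–0.3 culture) was grown in 7H9 with 0.1% casitone, 0.5% glycerol, OADC and 0.002% resazurin for 18 h at 37 °C. Read-out was ΔOD (OD570 − OD604). Percent viability was normalized to DMSO (100%) and kanamycin (0%) controls.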

The subject of series [16] is Mycolicibacterium smegmatis. The series is described as follows: Antibacterial activity against Mycobacterium smegmatis harboring 126E6 mutant at 51.6 uM measured after 24 hrs by resazurin microdilution assay. The series is classed as functional. In outline:
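Hypersensitivity screen of the M. smegmatis Tn611 transposon mutant collection. Wells receive 2 μL from each mutant in Middlebrook 7H9 with ADC, 0.05% Tween 80, kanamycin and PANTA, with compound at 20 μg/mL final. Drug-free plates serve as growth controls. Plates are incubated 48 h at 37 °C, with resazurin (0.003% final) added at 24 h. Clones failing to grow are scored.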

Series [17] relates to Mycolicibacterium smegmatis. Description: Drug metabolism in Mycobacterium smegmatis assessed as hydroxyl […] formation after 3 hrs by LC-MS/MS analysis. Type of series: ADME. In outline:
as §4

Each structure is given as a SMILES string. Values after ≈ are worked out from the molar mass of the structure shown. Active and inactive are the calls of the source.

For `CCCOc1ccc(C(=O)Nc2ncc([N+](=O)[O-])s2)cc1Br`, the IC50 in series [1] was greater than 100 µM. For the same compound, the minimal inhibitory concentration (MIC) in series [2] is 10.1 µM (≈ 3.9 µg/mL); in [3], 77.6 µM (≈ 30 µg/mL); in series [4], 1 µM (≈ 0.386 µg/mL); in series [5] it was 4.03 µM (≈ 1.56 µg/mL); in series [6], greater than 129 µM; in [7], 77.7 µM (≈ 30 µg/mL). Besides, the MIC in series [8] was greater than 129 µM; in series [9], greater than 129 µM; in series [10], 2.33 µM (≈ 0.9 µg/mL); in [11], greater than 129 µM; in series [12], greater than 129 µM; in [13], greater than 129 µM. For the same compound, the Drug metabolism result is recorded as “Metabolite_Detected” in series [14] and “Metabolite_Notdetected” in series [17]. Also, the inhibition of growth at 0.4 µM in series [15] is greater than 40%. The result in series [16] was Active.

In series [1], `O=C(Nc1ncc([N+](=O)[O-])s1)c1ccc(Cl)cc1Cl` yielded an IC50 greater than 100 µM. The MIC in [2] is 18.6 µM (≈ 5.92 µg/mL); in series [3] it was 78.5 µM (≈ 25 µg/mL); in [4] it was 2.45 µM (≈ 0.779 µg/mL); in series [5], 18.8 µM (≈ 5.98 µg/mL); in series [6], 78.5 µM (≈ 25 µg/mL); in series [7], 46.6 µM (≈ 14.8 µg/mL). For the same compound, the MIC in series [8] is greater than 93 µM; in series [9] it was greater than 93 µM; in series [10], 6.2 µM (≈ 1.97 µg/mL); in [11] it was 93 µM (≈ 29.6 µg/mL); in series [12], greater than 93 µM; in [13], greater than 93 µM. Also, in series [15], the inhibition of growth at 0.4 µM was greater than 40%.

On to `O=C(Nc1ncc([N+](=O)[O-])s1)c1ccccc1OC(F)(F)F`, for which the MIC turned out to be 19.6 µM (≈ 6.53 µg/mL) in [2]; 75 µM (≈ 25 µg/mL) in [3]; 4.65 µM (≈ 1.55 µg/mL) in series [4]; 9 µM (≈ 3 µg/mL) in series [5]; 75 µM (≈ 25 µg/mL) in [6]; 11.7 µM (≈ 3.9 µg/mL) in series [7]. Further, the MIC in series [8] was greater than 93.6 µM; in series [9], greater than 93.6 µM; in [10], 48.8 µM (≈ 16.3 µg/mL); in series [11] it was 93.6 µM (≈ 31.2 µg/mL); in [12], greater than 93.6 µM; in series [13], greater than 93.6 µM. Besides, the inhibition of growth at 0.4 µM in series [15] was greater than 40%.

A word on the IC50: it is the concentration needed to halve the response being measured. Broadly, the MIC is the lowest concentration found to suppress growth.

These data come from ChEMBL document CHEMBL4017510, “Nitazoxanide Analogs Require Nitroreduction for Antimicrobial Activity in Mycobacterium smegmatis” (J Med Chem, 2017).
